Assay outcomes (PubChem)
LMPTP block: blocks human LMPTP phosphatase; inhibition, % at 20 µM; 360,000 compounds, 0.22% hits; recombinant LMPTP-A, OMFP fluorogenic substrate, fluorescence intensity;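 active = compounds that cut the enzyme signal by at least half of the control window in the single-dose screen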;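 also: plate controls were DMSO wells with enzyme plus substrate for no effect and substrate without enzyme for full effect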
Target sequence (P24666 whole entry, looked up): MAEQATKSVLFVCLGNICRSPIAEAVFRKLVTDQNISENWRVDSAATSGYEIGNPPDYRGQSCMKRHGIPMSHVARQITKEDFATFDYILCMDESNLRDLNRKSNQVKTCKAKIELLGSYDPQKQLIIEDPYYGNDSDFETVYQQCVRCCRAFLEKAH
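Test system – LMPTP-A phosphatase enzyme · Quantity – 0.625 nM LMPTP-A final · Reagent – OMFP substrate, 400 µM final · Dosing – one test concentration per compound, 20 µM, with 3% DMSO overall · Timing – 50 min enzyme reaction at room temperature, protected from light · Detection – fluorescence intensity · Controls – substrate-only low control, DMSO enzyme-plus-substrate high control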
SUMO1 PPI mod: SUMO1-SIM interaction modulation. P63165. SUMO1 binding to a labelled peptide, TR-FRET, 1 h. inhibition, % at 20 µM. 360,000 compounds, 0.33% hits. AID 602429; in the data active = inhibition above about 37%
Target sequence (P63165 whole entry, looked up): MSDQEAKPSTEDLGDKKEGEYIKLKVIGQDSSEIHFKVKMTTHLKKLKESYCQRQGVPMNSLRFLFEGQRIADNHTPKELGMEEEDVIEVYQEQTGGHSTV
DNMT1 inh: DNMT1 (human) enzyme inhibition | inhibition (reported as % activation of signal), % at 10 µM | 360,000 compounds, 0.83% hits | P26358 | AID 588458 | DNMT1 molecular beacon, Hinp1I cleavage, fluorescence; in the data active = inhibition above about 50%
STEP block: blocks human striatal-enriched tyrosine phosphatase; P54829; inhibition, % at 20 µM; recombinant STEP, OMFP fluorogenic substrate, fluorescence; 360,000 compounds, 0.25% hits;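 active = inhibition at 20 µM, scaled per plate between control wells, above about 37%, limit read from the data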;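 also: 0% = DMSO with enzyme and substrate and 100% = substrate only without enzyme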
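Also added – OMFP at 25 µM · Test system – STEP tyrosine phosphatase · Technique – FITC-channel fluorescence of OMFP product · Schedule – 20 min at room temperature, dark · Evaluation – control-normalized % inhibition with plate pattern correction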
Scp1 inh: blocks human Scp-1 phosphatase activity; 340,000 compounds, 0.88% hits; inhibition, % at 20 µM; Recombinant Scp1, phosphopeptide, malachite green phosphate absorbance; Q9GZU7;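 active = inhibition above about 50% at 20 µM, limit read from the data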;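 also: plate controls were DMSO wells with enzyme for no effect and wells lacking enzyme for full effect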
Target sequence (Q9GZU7 76-261 limits assumed): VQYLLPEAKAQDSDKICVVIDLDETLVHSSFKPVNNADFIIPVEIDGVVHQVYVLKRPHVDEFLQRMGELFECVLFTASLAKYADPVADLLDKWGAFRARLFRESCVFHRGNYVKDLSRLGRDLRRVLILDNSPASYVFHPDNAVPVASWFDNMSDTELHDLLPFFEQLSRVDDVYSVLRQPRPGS
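Material: truncated SCP-1 phosphatase (76-261aa) / Buffer or medium: 50 mM Tris acetate pH 5.5, 0.005% Tween-20, 10 mM MgCl2 / Compound dosing: one concentration, 20 µM, with 1.0% DMSO / Incubation: 45 min room-temperature reaction, 5 min colour, 30 min stabiliser / Detection: colorimetric free-phosphate detection, absorbance 630 nm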
Scp1 confirm: confirmation of human Scp-1 phosphatase inhibitors. 2,500 compounds, 61% hits. AID 540281. shares compounds with Scp1 inh. inhibition, % at 20 µM. recombinant SCP-1 catalytic domain, phosphate release, malachite green absorbance;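 also: plate controls were DMSO with enzyme for no effect and buffer wells lacking enzyme for full effect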
Scp-1 MG ctr: interferes with malachite green readout, flagging false Scp-1 hits; shares compounds with Scp1 inh; Colorimetric interference counterscreen, malachite green absorbance 630 nm; apparent inhibition (interference), % at 20 µM; 2,500 tested, under 10 active;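 also: compounds added after enzyme reaction finished so only phosphate colour detection is probed; plate controls were DMSO wells with completed Scp-1 reaction for no effect and substrate wells lacking enzyme for full effect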
Scp-1 Tm shift: binds human Scp-1, shifting its melting temperature | Recombinant SCP1, Sypro Orange thermal shift Tm | AID 540329 | thermal shift relative to vanadate control, % at 40 µM | shares compounds with Scp1 inh | 1,500 compounds, 25% hits;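 active = substances whose mean melting-temperature shift, as a percentage of the reference inhibitor's shift, reaches about 5.3%, limit read from the data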;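 also: 0% = Tm of DMSO wells and 100% = Tm with sodium orthovanadate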
Active calls of the source: *; x = no result shown; ! = not active in a repeat. Shown are actives, neighbours in structure and some others; about 1.8% of the full set was active somewhere.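 The calls were made as follows, unless noted: active = inhibition of at least 30% at 20 µM; inactive = the rest.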

SMILES | LMPTP block | SUMO1 PPI mod | DNMT1 inh | STEP block | Scp1 inh | Scp1 confirm | Scp-1 MG ctr | others
O=C(N/N=C/c1cccc(O)c1)c1cc(-c2ccc3c(c2)OCO3)n[nH]1 | 3 | 3 | -2 | -1 | 4 | x | x
COCCN(C(=O)COC(=O)/C=C/c1ccc(C(F)(F)F)cc1)c1c(N)n(Cc2ccccc2)c(=O)[nH]c1=O | 1 | 0 | 4 | -1 | 58* | -22 | -18
O=C(Nc1cccc(Cl)c1)c1nc[nH]c1C(=O)Nc1ccccc1F | 0 | 0 | 40 | 3 | x | x | x
COc1ccc(C(=O)OCC[N+]2(C)CCOCC2)cc1 | 0 | -1 | 0 | 0 | 57* | 10 | -4
Cc1ccc2c(c1)C(=O)N1c3cc(C)c(C)cc3NC(=O)C1C(=O)N2 (configuration not stated) | -2 | -1 | 15 | 3 | x | x | x
CCOc1nc(Nc2ccc(OC)cc2)nc(OCC)n1 | 0 | 1 | 3 | 12 | 67* | 30 | -17
CCCc1ccc2oc(C(=O)N3CCC(COC)C3)c(C)c2c1 (configuration not stated) | 1 | -2 | -2 | 2 | 69* | 3 | -3
OCCC1CCCCN1CC(O)COCc1ccc(Cl)cc1 (configuration not stated) | -1 | 3 | 2 | 1 | -1 | x | x
CC(=O)c1ccc(S(=O)(=O)NC2CC(=O)N(c3ccc(Cl)cc3)C2)cc1 (configuration not stated) | 0 | 4 | -3 | 1 | -8 | x | x
Cc1ccn(CCC(=O)Nc2ccc3c(c2)OCO3)n1 | -3 | -3 | -7 | -1 | -2 | x | x
O=C(CSc1ncn(-c2ccccc2)n1)Nc1nc2ccccc2s1 | 0 | 1 | -4 | -4 | 3 | x | x
Cc1cc(/C=C2/C(=O)N(C)C(=S)N2C)c(C)n1C1CC1 | 0 | -7 | -15 | -6 | -4 | x | x
Cc1ccc(NC(=O)CN(C)C(=O)c2ccc(S(=O)(=O)N(C)c3ccccc3)cc2)cc1 | 0 | -3 | -1 | -3 | 54* | 22 | -13
CC(=O)Nc1ccc(S(=O)(=O)/N=C2/NC(=O)/C(=C\c3ccco3)S2)cc1 | 3 | 21 | 51* | 5 | 53* | 54* | -5 | Scp-1 Tm shift=10*
O=S(=O)(NCc1csc(-c2cccnc2)n1)c1ccc(Br)cc1 | 0 | 2 | -1 | -3 | -8 | x | x
O=C(CN1CCN(c2ccccc2F)CC1)NC(=O)NC1CCCCC1 | 0 | -3 | 0 | -1 | 3 | x | x
COC(=O)C1=CN(c2ccccc2OC)C(N)=C(C#N)C1c1cccc([N+](=O)[O-])c1 (configuration not stated) | 2 | -12 | x | x | x | x | x
O=C(OCC(O)C(O)C(O)C(SCc1ccccc1)SCc1ccccc1)c1ccccc1 (configuration not stated) | 2 | 5 | -9 | -1 | -13 | x | x
CCOC(=O)c1c(NC(=O)C2C3C=CC(C3)C2(C)C(=O)O)sc2c1CCCC2 (configuration not stated) | 1 | 25 | 26 | 10 | 53* | 56* | -8 | Scp-1 Tm shift=-19
COc1ccc(/C=N/NC(=O)c2ccc(O)cc2O)cc1CSc1ccccn1 | 5 | 13 | 41 | -3 | 57* | 64* | 2 | Scp-1 Tm shift=5
O=C(NCCNC(=O)c1ccc(Cl)cc1Cl)c1ccco1 | -1 | -1 | 2 | -1 | -1 | x | x
Cc1nnc(SCC2=C(C(=O)O)N3C(=O)C(NC(=O)Cn4nc(C(F)F)cc4C)C3SC2)s1 (configuration not stated) | -1 | 11 | 27 | 6 | 70* | 52* | -22 | Scp-1 Tm shift=3
COc1ccccc1NC(=O)c1ccc(N)cc1 | 0 | 1 | -4 | 0 | -10 | x | x
C[C@H](NC(=O)c1ccco1)C(=O)NNC(=O)c1ccc(F)cc1 | 0 | -2 | 1 | -3 | 99* | 0 | -10
CC(=O)NC(CC(=O)OCC(=O)Nc1ccc2c(c1)OCO2)c1ccccc1 (configuration not stated) | -1 | -3 | -2 | 0 | -12 | x | x
SMILES | LMPTP block | SUMO1 PPI mod | DNMT1 inh | STEP block | Scp1 inh | Scp1 confirm | Scp-1 MG ctr | others
CC(C)CN(C(=O)CCCSc1nc2ccccc2[nH]1)c1c(N)n(Cc2ccccc2)c(=O)[nH]c1=O | 0 | -3 | 2 | 2 | 5 | x | x
COc1ccc(Br)cc1C(=O)N/N=C/c1cccnc1 | -1 | -5 | 4 | -1 | -6 | x | x
N=C1S/C(=C\c2ccco2)C(=O)N1c1ccc2c(c1)OCO2 | 28 | 2 | 9 | 13 | 79* | 46* | -16 | Scp-1 Tm shift=-3
CCc1nc2c(OCc3c(C)noc3C)cccn2c1N(C)C(=O)C(C)C | -2 | -4 | 5 | -1 | x | x | x
O=C(COC(=O)c1ccc(Cl)c(S(=O)(=O)N2CCCCCC2)c1)NCc1ccccc1 | 2 | -1 | 0 | 0 | x | x | x
N[C@@H](C(=O)N[C@@H]1C(=O)N2C(C(=O)O)=C(Cl)CS[C@H]12)c1ccccc1 | 2 | 11 | 21 | 6 | 57* | 60* | -17 | Scp-1 Tm shift=7.4*
CCOC(CCn1c(SCC(=O)NC2CCCC2)nc2ccccc2c1=O)OCC | -2 | 5 | 0 | -2 | -7 | x | x
O=C1OC(c2ccc3c(c2)OCO3)=N/C1=C\c1ccc(C(=O)O)cc1 | -1 | 9 | 25 | 11 | 88* | 69* | -5 | Scp-1 Tm shift=6.3*
Cc1ccc(CN(C)C(=O)COc2ccc(S(=O)(=O)N3CCCC3)cc2[N+](=O)[O-])c(C)c1 | 0 | -18 | -24 | 1 | -12 | x | x
Cc1cc2c(SCC(=O)Nc3cccc(O)c3)ncnc2s1 | 32 | 22 | 70* | 10 | 70* | 59* | -15 | Scp-1 Tm shift=13*
COc1ccc(C(=O)Nc2ccccc2C(=O)Nc2cc(C)ccn2)cc1 | 1 | 2 | -9 | 10 | 7 | x | x
O=[N+]([O-])c1cc(S(=O)(=O)Nc2ccccc2)ccc1Nc1ccccc1 | 6 | -21 | 24 | 2 | 61* | -3 | -26
CCNc1nc(NCC)n2c(SCC(=O)Nc3ccc(OC(F)F)cc3)nnc2n1 | 4 | 20 | 49 | 2 | 68* | 39* | -11 | Scp-1 Tm shift=-13
